Hits are enriched below; roughly 2.7% of the tested compounds scored in any of these assays.
IMP-1 inhibitor = inhibitors of Pseudomonas aeruginosa IMP-1 metallo-beta-lactamase. purified IMP-1, nitrocefin hydrolysis, epi-absorbance fluorescence. inhibition, % at 5.6 µM. 290,000 compounds, 0.45% hits. AID 1556;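 active means inhibition above the mean plus 3 SD of all compounds in the same screening run, cut at about 4.5% in these data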;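 further: 0% = IMP-1 with DMSO and 100% = DMSO wells lacking enzyme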
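Material – recombinant IMP-1 enzyme, purified · Amount – IMP-1 0.2 nM before substrate addition · Medium – HEPES buffer pH 7.1 with ZnSO4 and Brij 35 · Timing – 25 °C, 15 min preincubation, 25 min reaction · Measured by – plate fluorescence quenching by hydrolysis product, ex 480/em 530 nm · Read-out – percent enzyme inhibition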
CTSL1 counter-1 = cathepsin L1 inhibition, PFM18AAP counter-screen | recombinant F. hepatica cathepsin L1, Z-Leu-Arg-MCA fluorescence | inhibition, % at 5.96 µM | 300,000 compounds, 0.49% hits | AID 1906;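 active means inhibition above the mean of all tested compounds plus 3 SD, set per screening campaign, cut at about 17% in these data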;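 further: 0% = plate median of test compound wells and 100% = 1 µM Z-Phe-Ala-diazomethylketone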
VIM-2 inh = blocks Pseudomonas aeruginosa VIM-2 metallo-beta-lactamase. inhibition, % at 5.6 µM. purified VIM-2, nitrocefin hydrolysis, epi-absorbance fluorescence. 290,000 compounds, 0.89% hits;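 active means inhibition above the mean of all tested compounds plus 3 SD, cutoff set per screening run, cut at about 7.5% in these data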;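 further: red hydrolysis product quenches plate fluorescence so inhibitors raise well fluorescence; 0% = enzyme with DMSO and 100% = DMSO without enzyme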
PfM18AAP inh-1 = PfM18AAP enzyme inhibition | recombinant PfM18AAP, H-Glu-NHMec fluorogenic cleavage | inhibition, % at 7.35 µM | 290,000 compounds, 1.2% hits | AID 1822;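 active means inhibition above the campaign mean inhibition over all tested compounds plus 3 SD, cut at about 28% in these data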;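 further: 0% = plate median of test compound wells and 100% = 2 mM ZnCl2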
PfM18AAP inh-2 = confirmation of Plasmodium falciparum M18 aspartyl aminopeptidase inhibitors | shares compounds with PfM18AAP inh-1 | recombinant PfM18AAP, H-Glu-NHMec fluorogenic cleavage | inhibition, % at 7.35 µM | 2,400 compounds, 28% hits;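 active means mean inhibition over replicate wells above the hit cutoff set for the earlier primary screen, cut at about 29% in these data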;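 further: 0% = median of test compound wells and 100% = 2 mM ZnCl2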
CTSL1 counter-2 = counter-screen for PFM18AAP inhibitors: confirmation of human cathepsin L inhibitors; shares compounds with PfM18AAP inh-1; purified cathepsin L1, Z-Leu-Arg-MCA fluorescence; inhibition, % at 5.96 µM; 2,400 tested, under 10 active;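 active means average inhibition across replicates above the hit cutoff set in the earlier primary screen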;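 further: 0% = median of test compound wells and 100% = Z-Phe-Ala-diazomethylketone 1 µM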
Target sequence (P07711 whole entry, looked up): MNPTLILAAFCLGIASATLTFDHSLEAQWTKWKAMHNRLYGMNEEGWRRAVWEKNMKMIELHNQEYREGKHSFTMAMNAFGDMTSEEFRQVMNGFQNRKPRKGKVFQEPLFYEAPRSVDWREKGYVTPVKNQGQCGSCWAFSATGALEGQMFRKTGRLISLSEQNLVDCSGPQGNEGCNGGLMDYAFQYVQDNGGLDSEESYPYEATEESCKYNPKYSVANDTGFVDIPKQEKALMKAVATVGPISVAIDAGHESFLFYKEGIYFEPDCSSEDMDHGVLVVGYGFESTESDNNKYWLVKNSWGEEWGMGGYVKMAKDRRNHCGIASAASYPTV
Starred values were filed as active, the others as inactive.

Screening O=C(O)c1ccc(/C=N/Nc2ncc(C(F)(F)F)cc2Cl)cc1 returned IMP-1 inhibitor -2, CTSL1 counter-1 5, VIM-2 inh -3, PfM18AAP inh-1 48*, PfM18AAP inh-2 -25 and CTSL1 counter-2 7.
CCOC(=O)c1c(-c2ccccc2)oc2ccc(OCC)cc12 was read as IMP-1 inhibitor -1, CTSL1 counter-1 -2, VIM-2 inh -2 and PfM18AAP inh-1 7.
Screening CCOC(=O)Cc1csc(NC(=O)NC2(C(F)(F)F)Oc3ccccc3O2)n1 returned IMP-1 inhibitor -2, CTSL1 counter-1 0, VIM-2 inh -1, PfM18AAP inh-1 90*, PfM18AAP inh-2 68* and CTSL1 counter-2 1.
For CC1CCC(NC(=O)c2ccc3c(c2)S(=O)(=O)c2ccccc2C3=O)CC1 (configuration not stated) the results were CTSL1 counter-1 2.
`O=C(C1CC(=O)N(c2ccc3c(c2)OCCO3)C1)N1CCN(c2ccccc2O)CC1` (configuration not stated) gave IMP-1 inhibitor -2, CTSL1 counter-1 -2, VIM-2 inh -1, PfM18AAP inh-1 34*, PfM18AAP inh-2 5 and CTSL1 counter-2 1.
COc1ccccc1-n1c(CNC(=O)c2cccs2)n[nH]c1=S was read as IMP-1 inhibitor -4, CTSL1 counter-1 1, VIM-2 inh -3, PfM18AAP inh-1 36*, PfM18AAP inh-2 -11 and CTSL1 counter-2 -7.
`S=C(Nc1cc(Cl)ccc1Cl)Nn1cnnc1` gave IMP-1 inhibitor -5, CTSL1 counter-1 -1, VIM-2 inh -2, PfM18AAP inh-1 81*, PfM18AAP inh-2 77* and CTSL1 counter-2 6.
CC(=O)N1N=C(c2ccc(C)cc2)CC1c1ccco1 (configuration not stated) was read as IMP-1 inhibitor -1, CTSL1 counter-1 -1, VIM-2 inh 4 and PfM18AAP inh-1 5.
COc1ccc(/C=C2/SC(=O)N(CCC(=O)Nc3ccc(C)cc3)C2=O)cc1OC was read as IMP-1 inhibitor 0, CTSL1 counter-1 -5, VIM-2 inh -1 and PfM18AAP inh-1 0.
Screening CC1CCC(C(C)C)C(OCC(O)CNC(C)C)C1 (configuration not stated) returned IMP-1 inhibitor -2, CTSL1 counter-1 0, VIM-2 inh -1 and PfM18AAP inh-1 -4.
Screening O=C(/C=C1\SC(=O)NC1=O)Nc1ccc(F)cc1 returned IMP-1 inhibitor -3, CTSL1 counter-1 0, VIM-2 inh -2, PfM18AAP inh-1 36*, PfM18AAP inh-2 -56 and CTSL1 counter-2 7.
CCN(C(=O)c1cc2c(=O)n3ccccc3nc2s1)C1CCCCC1 was read as IMP-1 inhibitor -4, CTSL1 counter-1 4, VIM-2 inh 3 and PfM18AAP inh-1 0.
`CN(C)CCSc1nc(N)c2c3c(sc2n1)CN(C)CC3` gave IMP-1 inhibitor -1, CTSL1 counter-1 4, VIM-2 inh 2 and PfM18AAP inh-1 -8.
For O=c1c2ccccc2c(/C=N/n2cnnc2)c(O)n1-c1ccccc1 the results were IMP-1 inhibitor 0, CTSL1 counter-1 2, VIM-2 inh -1, PfM18AAP inh-1 65*, PfM18AAP inh-2 72* and CTSL1 counter-2 1.
Screening C/C(=N\Nc1ncc(Cl)cc1Cl)c1ccccn1 returned IMP-1 inhibitor -3, VIM-2 inh -2, PfM18AAP inh-1 38*, PfM18AAP inh-2 -11 and CTSL1 counter-2 -9.
CC(=O)NC1=NC(=O)/C(=C/c2cc(C)n(-c3cccc(C(=O)O)c3)c2C)S1 was read as IMP-1 inhibitor -3, VIM-2 inh 0, PfM18AAP inh-1 33*, PfM18AAP inh-2 -33 and CTSL1 counter-2 -3.
O=C(NCC1CCCO1)c1cc([N+](=O)[O-])ccc1Cl (configuration not stated) was read as IMP-1 inhibitor -3, CTSL1 counter-1 -3, VIM-2 inh -5 and PfM18AAP inh-1 4.
For Cc1cc(C)c2c(N)c(C(=O)NCc3ccco3)sc2n1 the results were IMP-1 inhibitor -4, CTSL1 counter-1 0, VIM-2 inh 6, PfM18AAP inh-1 36*, PfM18AAP inh-2 -55 and CTSL1 counter-2 -4.
